DTT redox prof = compounds producing H2O2 with reducing agent – biochemical, NIH compound library profiling, artefact control for MLSCN library redox annotation, primary screen; DTT-dependent redox cycling H2O2, phenol red/HRP absorbance; 100% = 100 µM peroxide control, 0% = buffer; activation, % at 10 µM; 200,000 tested, 0.03% active; AID 878;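 active = activation of at least 50% relative to the plate's high and low controls in the primary single-dose screen; inactive = activation below 50%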;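 note: compound incubated with DTT at 0.8 mM final as the reducing agent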
T cruzi repl = blocks replication of Trypanosoma cruzi; T. cruzi beta-gal in NIH3T3, luminescence, 90 h; inhibition, % (test concentration not listed); 300,000 tested, 1.4% active; AID 1885;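 active = mean inhibition across valid replicates above about 55%, limit read from the data; inconclusive = mean below that limit but half or more replicates reach it; inactive = mean below it, under half of replicates reach it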;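 note: signal also drops with host cell toxicity which is not excluded here; higher percent means less beta-gal luminescence so fewer parasites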
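Assay system: NIH/3T3 fibroblasts plus reporter T. cruzi. Amount: NIH/3T3 cells, 5,000 per well. Buffer or medium: DMEM, 2% fetal bovine serum. Doses: compound pinned at 50 nL/well, DMSO. Schedule: ≥90 h infection period, 3 h prior cell attachment. Signal: luminescent β-galactosidase signal after 60 min lysis. Read-out: parasite load inhibition, %.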
Hep lipid drop = modulators of hepatic lipid droplet formation. AML12 mouse hepatocytes, oleate lipid droplets, BODIPY imaging. inhibition, % at 6.5 µM. 240,000 tested, 0.4% active;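 active = lipid droplet intensity inhibited by at least 50%, with more than 500 cells counted; inconclusive = wells with under 300 cells, treated as cytotoxic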
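Test system: AML12 mouse liver cells; schedule: overnight exposure; technique: high-content imaging of BODIPY-stained droplets and DAPI nuclei; read-out: % inhibition of corrected integrated BODIPY droplet signal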
MPTP block = permeability transition pore inhibition; isolated mouse mitochondria, Ca2+ swelling absorbance, 30 min; 360,000 tested, 1.4% active; inhibition, % at 10 µM;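 active = inhibition of 50% or more, scaled per plate between neutral and stimulator controls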
Lmaj promast = inhibitors of Leishmania major promastigote growth | Leishmania major promastigotes, resazurin fluorescence viability | 200,000 tested, 9% active | AID 1063 | inhibition, % at 10 µM; in the data active = inhibition above about 50%;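 note: promastigotes grown with compound for 44 hours at 28 °C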
Rh123 counter = Rhodamine 123 counter-screen of mitochondrial pore hits; shares compounds with MPTP block; isolated mitochondria, membrane potential, Rhodamine 123 fluorescence; inhibition, % at 10 µM; 5,000 tested, 78% active; in the data active = inhibition above about 22%
MPTP swell DR = MPTP inhibition, dose response swelling confirmation; shares compounds with MPTP block; 780 tested, 58% active; IC50, µM; isolated mitochondria swelling, absorbance; in the data active = IC50 below about 20 µM
MPTP cs DR = active in counter-screen for permeability transition pore inhibitors | shares compounds with MPTP block | isolated mitochondria counterscreen, fluorescence read-out | IC50, µM | 780 tested, 49% active; in the data active = IC50 below about 80 µM
Of the large screens only hits and unclear results are named; the others gave an inactive call (follow-up assays come after a bar, where shown); ! = not active in a repeat. Many of the other results were omitted from the sample, so hits are more common in it than they were.

CC(=O)NC(=S)Nc1sc2c(c1C(N)=O)CCC(C)C2 (stereo not drawn)	none
Cc1cc(/C=C2/SC(=S)N(c3cccc(Cl)c3)C2=O)c(C)n1-c1cccnc1	MPTP block 63 (no result: Hep lipid drop) | Rh123 counter 78
Cc1cc(F)ccc1-c1cc(C(=O)NCc2cc(C(F)(F)F)cc(C(F)(F)F)c2)[nH]n1	MPTP block 84 (no result: DTT redox prof, T cruzi repl, Hep lipid drop, Lmaj promast) | Rh123 counter 104
C=CCc1cccc(CNc2nc3ccccc3n2C)c1O	none (no result: DTT redox prof, Lmaj promast)
O=c1cc(C(F)(F)F)[nH]c2ccc(OC(F)(F)F)cc12	MPTP block 64 (no result: DTT redox prof, Hep lipid drop, Lmaj promast) | Rh123 counter 85
Cc1cc(C(=O)CSc2nc3ccccc3c(=O)[nH]2)c(C)n1CC1CCCO1 (stereo not drawn)	MPTP block 81 | Rh123 counter 75
O=C(Nc1ccccc1F)Nc1ccc([N+](=O)[O-])cc1Cl	MPTP block 90 | Rh123 counter 92
COc1ccc(CN2CCC(=O)N([C@H](CO)c3ccccc3)CC2)cc1	none (no result: DTT redox prof, Hep lipid drop, Lmaj promast)
Cc1cc(C)n2nc(SCc3cccc(S(=O)(=O)N(C)C)c3)nc2n1	none (no result: DTT redox prof, Lmaj promast)
CCN(CC)CCNC(=O)COc1ccc(OC)cc1	none (no result: DTT redox prof, Lmaj promast)
CN(C)CCNS(=O)(=O)c1ccc(N2CCc3ccccc32)c([N+](=O)[O-])c1	MPTP block 88 (no result: DTT redox prof, Lmaj promast) | Rh123 counter inactive | MPTP swell DR 12 | MPTP cs DR 49
COc1ccc(-c2cn(Cc3ccc(C(=O)NCc4ccc(C)cc4)cc3)c(C(C)N)n2)cc1 (stereo not drawn)	MPTP block 75 (no result: DTT redox prof, Hep lipid drop, Lmaj promast) | Rh123 counter inactive | MPTP swell DR 10 | MPTP cs DR inactive
CSc1nc(N)nc(SCC(=O)Nc2ccc(Cl)cc2)c1C#N	MPTP block 85, Lmaj promast 100 (no result: Hep lipid drop) | Rh123 counter 82
COCC(C)n1c(-c2ccc3c(c2)NC(=O)CO3)csc1=Nc1ccc(OC(F)F)cc1 (stereo not drawn)	MPTP block 70! | Rh123 counter 54
CC(C)CNC(=O)c1oc2ccccc2c1COc1ccccc1	none
O=c1cc(-c2ccccc2)[nH]n1-c1ccc([N+](=O)[O-])cc1	MPTP block 100 (no result: Hep lipid drop) | Rh123 counter 77
CC(=O)Nc1nc(-c2ccc(Cl)cc2)ns1	MPTP block 88 | Rh123 counter 60
COc1ccc(COC(=O)C2=C(C)NC(=O)NC2c2cc(Br)c(O)c(OC)c2)cc1 (stereo not drawn)	none (no result: DTT redox prof, Lmaj promast)
COc1ccc(OCc2nnc(SCC(=O)NC3CCCCC3)o2)cc1	none (no result: DTT redox prof, Hep lipid drop, Lmaj promast)
N#C/C(=N\Nc1ccc(Cl)cc1)C(N)=S	MPTP block 70 (no result: DTT redox prof, Lmaj promast) | Rh123 counter 92
CCn1nc(C)cc1C(=O)n1nc(C)c(Sc2ncccn2)c1C	MPTP block 69 (no result: DTT redox prof, T cruzi repl, Lmaj promast) | Rh123 counter 27
Cc1cc(NS(=O)(=O)c2c(C(=O)N3CCOCC3)c(C)n(C)c2C)ccc1Br	none (no result: DTT redox prof, Lmaj promast)
COc1cc(CN2CCC(CO)(Cc3cccc(C(F)(F)F)c3)CC2)ccc1F	none (no result: DTT redox prof, Lmaj promast)
CCOc1ccc(C2=NNC(c3cccs3)=Nc3ccc(OC)cc32)cc1	none
C=C(C)Cn1c(SCC(=O)N/N=C/c2c(O)ccc3ccccc23)nc2ccccc2c1=O	MPTP block 66 | Rh123 counter 56
CCOc1cc(C)c(S(=O)(=O)Nc2ccc3cn[nH]c3c2)cc1C	T cruzi repl inconclusive, MPTP block 72 (no result: Hep lipid drop) | Rh123 counter 76
C=CCOC(=O)C1=C(C)NC(=S)C(C#N)(CC=C)C1c1ccccc1Cl (stereo not drawn)	none (no result: DTT redox prof, Lmaj promast)
Cc1nc(CS(=O)(=O)c2ccc(Cl)cc2)cc(Sc2ccc(Cl)cc2)n1	none (no result: T cruzi repl)
C=CCn1c(=NC(=O)C2CC2)sc2cc(NC(C)=O)ccc21	none (no result: Hep lipid drop)
COc1ccc(CNCC(O)(c2ccc(F)cc2)c2ccc(F)cc2)cc1	MPTP block 73 (no result: Hep lipid drop) | Rh123 counter inactive | MPTP swell DR 6.6 | MPTP cs DR 20
CCCCCCCCCCS(=O)(=O)N/N=C/c1ccc([N+](=O)[O-])cc1	MPTP block 85 | Rh123 counter 62
Cc1ccc([N+](=O)[O-])cc1N=Nc1c(C)[nH]n(C(N)=S)c1=O	none (no result: DTT redox prof, Hep lipid drop, Lmaj promast)
O=C(CN1C2=NCCN2c2ccccc21)C12CC3CC(CC(C3)C1)C2	MPTP block 70, Lmaj promast 101 (no result: Hep lipid drop) | Rh123 counter inactive | MPTP swell DR inactive | MPTP cs DR inactive
Cc1ccc(NC(=O)CSc2nn(-c3ccc(Cl)cc3)c(=S)s2)cc1S(=O)(=O)N(C)C	MPTP block 86, Lmaj promast 97 | Rh123 counter 81
CCCCOc1cccc2c(=O)n(CC(=O)Nc3ccc4c(c3)OCCO4)ccc12	none (no result: DTT redox prof, T cruzi repl, Hep lipid drop, Lmaj promast)
COc1ccc(N/N=C(\C#N)C(=N)N2CCCCC2)cc1	none (no result: DTT redox prof, Lmaj promast)
OCCN(Cc1ccccc1)C(=S)Nc1ccc(F)cc1	none
CC1CCN(S(=O)(=O)c2ccc(Oc3ccc([N+](=O)[O-])cc3)cc2)CC1	MPTP block 67 (no result: Hep lipid drop) | Rh123 counter 71
CN(Cc1ccc(F)cc1)S(=O)(=O)c1nnc(NC(=O)c2ccccc2Br)s1	MPTP block 60 (no result: DTT redox prof, Lmaj promast) | Rh123 counter 71
O=c1cc(C(F)(F)F)[nH]c2c(C(F)(F)F)cccc12	MPTP block 64 | Rh123 counter 98
CCn1nnc2cc(C(=O)Nc3cccc(S(=O)(=O)N(C)C)c3)ccc21	none (no result: DTT redox prof, T cruzi repl, Hep lipid drop, Lmaj promast)
CCN1CCN(CCNC(=O)c2ccc3nc(-c4cccc(C)c4)c(-c4cccc(C)c4)nc3c2)CC1	MPTP block 96 (no result: DTT redox prof, Lmaj promast) | Rh123 counter inactive
Cc1ccc(S(=O)(=O)Nc2ccc3cc([N+](=O)[O-])ccc3c2[N+](=O)[O-])cc1	MPTP block 88 (no result: DTT redox prof, T cruzi repl, Hep lipid drop, Lmaj promast) | Rh123 counter 79
CN(C)c1ccc(-c2ccnc3c2CC(C)(C(=O)NCc2ccco2)O3)cc1 (stereo not drawn)	none (no result: DTT redox prof, T cruzi repl, Hep lipid drop, Lmaj promast)
Cn1nc(C(=O)NCCOc2ccccc2)c2ccccc2c1=O	none
CCOC(=O)c1sc(NC(=O)Nc2ccc(Cl)cc2)cc1C	T cruzi repl 65, MPTP block 116, Lmaj promast 89 | Rh123 counter 47
CCN1CCN(c2nc3c(c(=O)[nH]c(=O)n3C)n2CCSc2nc3ccccc3s2)CC1	none (no result: Hep lipid drop)
COc1ccc(C(=O)Nc2ccc(Cl)cc2C(=O)N2CCCC(C)C2)cc1OC (stereo not drawn)	none
Cc1ccc2c(CN3CCN(CCO)CC3)cc(=O)oc2c1	none (no result: Hep lipid drop)
CCOC(=O)c1sc2nc(C)nc(SC(C)C(=O)NC3CC3)c2c1C (stereo not drawn)	none (no result: DTT redox prof, T cruzi repl, Hep lipid drop, Lmaj promast)
CCOC(=O)Cn1nc2oc(=O)c(CCN3CCN(c4ccccc4OC)CC3)c(C)c2c1C	none (no result: DTT redox prof, T cruzi repl, Hep lipid drop, Lmaj promast)
Fc1ccccc1-c1nc2nc3ccccc3nc2n1CC1CCCO1 (stereo not drawn)	none (no result: DTT redox prof, Lmaj promast)
CC1CC(C)CN(C(=O)COC(=O)CCCN2C(=O)c3cccc4cccc(c34)C2=O)C1 (stereo not drawn)	none (no result: DTT redox prof, Lmaj promast)
